Compounds with a hit are over-represented: about 4.9% of the library has one in this group of screens.
STAT3 act-1 = IL-6 driven STAT3 reporter potentiators, primary screen, U3A cells, luciferase, luminescence, MLSCN library | IL-6 STAT3-luciferase reporter; 100% = signal with IL-6 EC80 alone | activation (% of control), % at 5.6 µM | actives 0.91% (n = 190,000);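 active = activation above the screen-wide mean of compound activation plus 3 SD, cut at about 130% in these data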;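 also: 0% = background luminescence of wells with medium and substrate only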
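system = STAT3-luciferase reporter U3A cells | reagent = IL-6 stimulus at 33 ng/mL final | timing = 1 h compound pre-exposure, 6 h IL-6 stimulation, 37 °C | measured by = luminescence | evaluation = % activation versus median of IL-6-stimulated wells | control set = IL-6-only wells as 100% reference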
STAT1 act-1 = STAT1 signaling activators, primary screen, cell-based, HTS, luciferase reporter; NIH 3T3 STAT1-luciferase reporter, IFN-gamma, luminescence; 100% = IFN-gamma alone, no compound; activation (% of control), % at 5.5 µM; actives 2.6% (n = 200,000); AID 932, 2007;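 active = activation above the screen-wide mean activation plus 3 SD, cut at about 130% in these data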;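 also: raw ratio to IFN-gamma control signal so 100% means no change and 0% no light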
STAT3 inh = IL-6 driven STAT3 reporter inhibitors, primary screen, U3A cells, luciferase, luminescence, MLSCN library | IL-6 STAT3-luciferase reporter; host cell line lacks STAT1 | actives 0.89% (n = 190,000) | inhibition, % at 5.5 µM;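 active = inhibition above the mean inhibition across all screened compounds plus 3 SD, cut at about 44% in these data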;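 also: 0% = DMSO only wells and 100% = 100 µM nifuroxazide control wells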
NF-kB neuron act = activators of NF-kB expression in neurons, primary screen, cell-based, HTS; human neuronal cells, NF-kB reporter expression; active compounds read high; fold change at 12.5 µM; actives 1.6% (n = 190,000); in the data active = fold change above about 3.3
APP 5'UTR act = activators of APP 5'UTR luciferase reporter, primary screen, SH-SY5Y cells. actives 1% (n = 190,000). activation, % at 2 µM. SH-SY5Y APP 5'UTR luciferase reporter, luminescence; zero percent = DMSO vehicle wells;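 active = activation above a set limit, based on mean plus 3 SD of controls, cut at about 140% in these data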
STAT1 inh = STAT1 signaling inhibitors, primary screen, cell-based, HTS, luciferase reporter; NIH 3T3 STAT1-luciferase reporter, IFN-gamma, luminescence; inhibition, % at 5.5 µM; actives 0.35% (n = 200,000); AID 920, 2007;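 active = inhibition above a set limit, the mean inhibition across all tested compounds plus 3 SD, cut at about 34% in these data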;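 also: 0% = IFN-gamma with DMSO and 100% = IFN-gamma with 300 µM nifuroxazide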
STAT3 act-2 = STAT3 reporter potentiators, retest of hits, confirmation, U3A cells, luciferase, luminescence | actives 64% (n = 1,200) | potentiation (% of control), % at 5.7 µM | IL-6 potentiation; U3A cells lack STAT1; 100 means same as IL-6 alone | shares compounds with STAT3 act-1;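 active = percent activation of the STAT3 luciferase reporter above a set limit taken from the earlier primary screen, cut at about 130% in these data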;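 also: 0% = background signal of medium plus substrate and 100% = median of IL-6 with DMSO wells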
NFkB act 2 = NF-kB reporter activators in human cells, counter-screen for STAT3 activator project; shares compounds with STAT3 act-1; NF-kappaB reporter activation; activation (% of control), % at 5.7 µM; actives 11% (n = 1,200); in the data active = activation above about 120%;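 also: reporter induced by TNF-alpha stimulation; 100% = median of stimulated DMSO wells and 0% = no signal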
STAT1 act-2 = STAT1 reporter activators, IFN-gamma induced, counter-screen for STAT3 activator project, cell-based, NIH 3T3, luciferase luminescence; AID 1318, 2008; actives 13% (n = 1,200); NIH 3T3 STAT1-luciferase reporter; activation (% of control), % at 5.7 µM; shares compounds with STAT3 act-1;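 active = activation above the solvent-only control well mean plus 3 SD, set per screening run, cut at about 120% in these data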;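 also: 100% = IFN-gamma with DMSO median signal so 100% means no change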
An asterisk follows results filed as active; nt = no result shown.

SMILES	STAT3 act-1	STAT1 act-1	STAT3 inh	NF-kB neuron act	APP 5'UTR act	STAT1 inh	STAT3 act-2	NFkB act 2	STAT1 act-2
COc1ccc(NC(=O)NNC(=O)c2ccccc2-n2cccc2)cc1OC	100	97	6	1	7	2	nt	nt	nt
CC(=O)n1cc(Nc2ccc([N+](=O)[O-])cc2)c2ccccc21	141*	98	-51	1.1	8	0	137*	95	100
CN1C(=O)/C(=N\OC(=O)c2cccc3ccccc23)c2ccccc21	141*	92	-37	0.91	4	9	126	102	89
O=C(CN1CCC2(CC1)OCCO2)c1c[nH]c2ccccc12	148*	102	-54	0.87	12	-3	123	105	98
O=C(c1ccccc1)c1cnc(Nc2ccc(Cl)c(Cl)c2)s1	86	107	20	1.4	4	-8	nt	nt	nt
CCOC(=O)Cn1nc(-c2ccc(Cl)cc2)cc1N	100	115	4	1.3	12	-16	nt	nt	nt
CCN(C(=O)COC(=O)/C=C/c1ccccc1[N+](=O)[O-])C1CCS(=O)(=O)C1 (configuration not stated)	149*	71	-51	0.74	11	32	141*	105	71
Fc1cccc2sc(Nc3nc4c(F)cccc4s3)nc12	156*	104	-72	1	39	-4	182*	122*	119
CCOC(=O)c1c(C)[nH]c(C=Nc2ccccc2)c1O	90	105	12	1.1	7	-6	nt	nt	nt
C[C@@H](O)C1NC(=O)[C@H](CCCCN)NC(=O)c2cc([N+](=O)[O-])cc(I)c2OCC[C@@H](C(N)=O)NC1=O (some centres not stated)	90	104	9	2	10	-4	nt	nt	nt
CCc1ccccc1Nc1nc(N)nc(COC(=O)c2cccn2C)n1	147*	108	-44	1.6	12	-9	150*	110	125*
CCn1c(C(=O)Nc2ccsc2C(=O)OC)cc2sc(Cl)cc21	165*	97	-75	1.1	0	3	138*	106	93
O=C(N/N=C/c1ccccn1)c1ccc(N/N=C/c2ccccn2)cc1	88	104	19	0.89	48	-3	nt	nt	nt
CC(=O)Nc1ccc(NC(=O)CCCSc2nc3ccccc3s2)cc1	140*	101	-46	0.73	-2	-1	129	104	98
O=C(Nc1nc(-c2ccccn2)cs1)c1cc2ccccc2o1	103	111	3	0.83	20	-12	nt	nt	nt
CCCCC(=O)NC(=S)Nc1c(C)cc(Br)cc1C	99	98	3	1.1	9	2	nt	nt	nt
O=[N+]([O-])c1cccc(C(=Nc2ccc(Cl)cc2)NO)c1	148*	95	-47	1	0	5	139*	98	99
Oc1ccccc1-c1nnc(SCCN2CCOCC2)n1Cc1ccccc1	168*	99	-80	1.1	-37	1	147*	106	105
COc1ccccc1/C=N/Nc1cc(N(C)C)nc(N(C)C)n1	99	91	7	1.1	2	7	nt	nt	nt
CCOC(=O)c1ccc(NC(=O)c2n[nH]c(=O)c3ccccc23)cc1	94	106	12	1.2	37	-10	nt	nt	nt
CC(C)(C)NC(=O)CSc1nnc(C2CC2)n1-c1ccccc1	106	93	-6	1.4	-3	8	nt	nt	nt
CCC(CC)C1=NN2C(=N)/C(=C\c3cc(C)n(-c4cccc(C)c4)c3C)C(=O)N=C2S1	106	99	-10	0.95	-14	1	nt	nt	nt
Cc1cccc(C2c3[nH]c4ccccc4c3CCN2C(=O)c2ocnc2C)n1 (configuration not stated)	125	88	-27	1.2	14	11	nt	nt	nt
CC(C)NC(=O)NC(=O)COC(=O)/C=C/c1ccccc1[N+](=O)[O-]	147*	72	-55	0.97	15	29	159*	111	80
CCn1c(-c2sc(-c3ccccc3)nc2C)n[nH]c1=S	96	101	9	1.2	-6	-4	nt	nt	nt
SMILES	STAT3 act-1	STAT1 act-1	STAT3 inh	NF-kB neuron act	APP 5'UTR act	STAT1 inh	STAT3 act-2	NFkB act 2	STAT1 act-2
CC(C)=NOc1nc(N(C)C)nc(N(C)C)n1	107	106	-6	0.99	11	-7	nt	nt	nt
O=C(O)CC/C(=C\c1cc([N+](=O)[O-])ccc1Cl)c1nc2ccccc2s1	142*	87	-46	1	4	15	147*	103	92
COc1ccccc1C(=O)NNC(=O)C(=O)NC(C)(C)C	143*	100	-48	1.1	-14	-2	144*	96	97
Cc1cccc2sc(NC(=O)C3CCCO3)nc12 (configuration not stated)	93	126	10	2.2	32	-35	nt	nt	nt
Cc1ccc(S(=O)(=O)c2c(C)nn(C(C)(C)C)c2OC(=O)c2cccs2)cc1	137*	122	-43	1	5	-24	126	98	105
COc1ncnc2c1cnn2-c1ccccc1	90	106	12	1.4	17	-7	nt	nt	nt
O=C(c1ccc(=O)[nH]c1)N(Cc1cccs1)C1(C(=O)NC2CCCC2)CCCCC1	106	92	-9	0.93	-10	8	nt	nt	nt
c1ccc2sc(Sc3ncnc4sccc34)nc2c1	151*	110	-61	1.8	0	-11	159*	97	102
Cc1cc(NC(=O)Cc2ccccc2)ccc1NC(=O)c1cccs1	93	102	13	1.1	-11	-2	nt	nt	nt
COc1ccccc1C(=O)NNC(=S)Nc1ccccc1	139*	94	-34	1.4	18	5	146*	102	92
CN1CCN(C(=O)CNc2ccc(C(F)(F)F)cc2[N+](=O)[O-])CC1	162*	98	-74	0.93	4	0	157*	103	101
COc1cccc(-c2nc(NC(C)(C)C)c3ccccc3n2)c1O	143*	95	-46	0.98	20	5	129	106	103

Screening results deposited in PubChem BioAssay by several laboratories.
